# Results reported in PMC9253162 (Bioactive Materials, 2022).
# What was measured:
# [1] = tested on: E. coli (ATCC-25922); assay: MIC, turbidity-based broth dilution assay; type: cell-based, Escherichia coli; settings: 2–7 × 10^5 CFU/mL, 37 °C, 190 rpm, 16 h
# Outline: (§1)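 Turbidity-based broth dilution at 2–7 × 10^5 CFU/mL, shaken at 190 rpm and 37 °C for 16 h, with Polymyxin-B as positive control. For the selectivity index (HC50/MIC), hemolysis was measured on mouse red blood cells. Triton X-100 set 100% lysis, and RBCs in PBS gave the background that was subtracted. HC50 was taken as the concentration causing 50% hemolysis.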
# [2] = tested on: P. aeruginosa (ATCC-27853); assay: MIC, turbidity-based broth dilution assay; type: cell-based, Pseudomonas aeruginosa; settings: 2–7 × 10^5 CFU/mL, 37 °C, 190 rpm, 16 h
# Outline: as §1
substance,measurement,setting,value
Polymyxin-B,Minimum Inhibitory Concentration E. coli,[1],<0.5 µg/mL
same,Minimum Inhibitory Concentration P. aeruginosa,[2],1.0 µg/mL
